The test system of one assay is Escherichia coli. The experiment in a line: Antibacterial activity against Escherichia coli assessed as bacterial growth inhibition after 24 hrs by CLSI protocol based broth microdilution assay. It is filed as functional.
In assay [1] the test system is Staphylococcus aureus. Nature of the assay: Antibacterial activity against methicillin-resistant Staphylococcus aureus assessed as bacterial growth inhibition after 24 hrs by CLSI protocol based broth microdilution assay. It is filed as functional. For orientation: Broth dilution looks for growth in wells or tubes with falling amounts of substance.
Assay [2] deals with Staphylococcus aureus. The experiment in a line: Inhibition of Staphylococcus aureus ATCC 6538 fabI expressed in Escherichia coli BL21 (DE3) assessed as oxidation of NADPH to NADP+ using trans-2-octenoyl CoA as substrate incubated for 2 hrs in presence of NADPH by spectrophotometric analysis.
Assay [3] concerns Staphylococcus aureus. The experiment in a line: Antibiofilm activity against methicillin-resistant Staphylococcus aureus ATCC 43300 assessed as reduction in biofilm biomass at 0.5 to 4 mg/L after 24 hrs by MTT assay. It is filed as functional, organism-based. Particulars: dose mg/L 0.5-4, time 24.0 hrs. The method in brief:
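Biofilm growth of MRSA ATCC 43300 measured in the presence of compound in cultivation plates, with a DMSO control. Significance of control vs treated is given at p < 0.05, 0.01 and 0.001.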

The test system of the next assay is Pseudomonas aeruginosa. Nature of the assay: Antibacterial activity against Pseudomonas aeruginosa assessed as bacterial growth inhibition after 24 hrs by CLSI protocol based broth microdilution assay. It is filed as functional.
The subject of the next assay is Enterococcus faecium. Nature of the assay: Antibacterial activity against Enterococcus faecium assessed as bacterial growth inhibition after 24 hrs by CLSI protocol based broth microdilution assay. It is filed as functional.
In another assay the test system is Candida tropicalis. The experiment in a line: Antifungal activity against Candida tropicalis assessed as fungal growth inhibition after 24 hrs by CLSI protocol based broth microdilution assay. It is filed as functional.
For the next assay, the system named is Candida albicans. The experiment in a line: Antifungal activity against Candida albicans assessed as fungal growth inhibition after 24 hrs by CLSI protocol based broth microdilution assay. It is filed as functional.
In a further assay the test system is Bacillus cereus. Nature of the assay: Antibacterial activity against Bacillus cereus assessed as bacterial growth inhibition after 24 hrs by CLSI protocol based broth microdilution assay. It is filed as functional.
For assay [4], the system named is Staphylococcus aureus. The experiment in a line: Antibacterial activity against Staphylococcus aureus assessed as bacterial growth inhibition after 24 hrs by CLSI protocol based broth microdilution assay. It is filed as functional.

Structures are written as SMILES. ≈ marks a conversion by molar mass, not a printed value. Calls of active or inactive are those of the source. The calls are words filed in the database; no cut-off is given here.

Turning to `Oc1ccc(Cl)cc1CNc1cc(C(F)(F)F)ccc1Cl`, the MIC is ≥ 64 µg/mL with Escherichia coli; 1 µg/mL (≈ 2.97 µM) with Staphylococcus aureus [1]; ≥ 64 µg/mL with Pseudomonas aeruginosa; ≤ 2 µg/mL in the assay with Enterococcus faecium; ≥ 64 µg/mL in the assay with Candida tropicalis; ≥ 64 µg/mL with Candida albicans. The figures for the MIC with Bacillus cereus and in the assay with Staphylococcus aureus [4] were ≤ 2 µg/mL and 1 µg/mL (≈ 2.97 µM), respectively. Moreover, in the assay with Staphylococcus aureus [2], the inhibition entry was “Active”. Moreover, the outcome in the assay on Staphylococcus aureus [3] was Active.

Usually MIC stands for the lowest concentration that inhibits growth of the organism.

These data come from ChEMBL document CHEMBL4665639, “N-Benzylanilines as Fatty Acid Synthesis Inhibitors against Biofilm-related Methicillin-resistant Staphylococcus aureus” (ACS Med Chem Lett, 2019).
